Runt-SMMHC FRET: Runt domain-CBFb-SMMHC interaction inhibition; Q01196+Q13951; Cerulean-Runt/Venus-CBFb-SMMHC FRET ratio 530/480, 1 h; inhibition, % at 20 µM; 0.74% of 220,000 active;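 active = mean inhibition across duplicate retests at 20 µM reaching about 50%, limit read from the data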;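 note: 0% = DMSO wells and 100% = wells with excess untagged CBFb-SMMHC; inhibitors lower the FRET ratio by blocking Runt binding to CBFb-SMMHC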
Wee1 degr inh: inhibitors of human Wee1 degradation; P30291; HeLa Luc-Wee1K328M stability, luciferase luminescence; 100% = proteasome inhibitor MG132 effect; reporter increase, % at 5 µM; 1.2% of 220,000 active;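 active = activation above the mean of all tested compounds plus 3 SD, set per screening run, cut at about 8.8% in these data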;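 note: cells exposed to compound for 20 h before luminescence read; 0% = DMSO alone and 100% = MG132 at 30 µM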
AI-2 QS modul: Vibrio harveyi AI-2 quorum sensing modulation; Vibrio harveyi JMH597 AI-2 luminescence/OD600 ratio, 9 h; stronger effect = lower value; strain lacks LuxN and CqsS sensors; 0 = neutral-control median; activity change, % at 7.5 µM; 0.4% of 300,000 active; AID 2094; in the data active = activity change below about -75%, passing the limit was not always enough; inconclusive = no clear call, values can overlap the other calls;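 note: luminescence divided by OD600 gain over 9 h not by final OD600 alone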
RanGTP-Imp inh: inhibitors of RanGTP-importin-beta interaction, primary screen, biochemical, FRET, CFP-Ran, YFP-importin-beta, homogeneous. cell-free CFP-Ran/YFP-importin-beta FRET ratio. inhibition, % (no concentration beside the values). 1.1% of 300,000 active;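 active = more than half of the replicate wells show a fall in the fluorescence ratio signal beyond about 16%, limit read from the data, passing the limit was not always enough; inconclusive = exactly half of the replicate wells pass the set limit; inactive = fewer than half of replicates pass the limit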;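 note: 0% = DMSO wells and 100% = Ran loaded with GDP instead of GTP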
proKLK7 act: activates the human kallikrein-7 zymogen; purified proKLK7, EDANS-DABCYL substrate fluorescence; 100% is mature enzyme control, 0% vehicle; activation, % at 7 µM; 0.9% of 370,000 active; AID 652039;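 active = activation above the mean of all tested compounds plus 3 SD, computed per campaign excluding outliers beyond control limits, cut at about 13% in these data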
Target sequence (P49862 whole entry, looked up): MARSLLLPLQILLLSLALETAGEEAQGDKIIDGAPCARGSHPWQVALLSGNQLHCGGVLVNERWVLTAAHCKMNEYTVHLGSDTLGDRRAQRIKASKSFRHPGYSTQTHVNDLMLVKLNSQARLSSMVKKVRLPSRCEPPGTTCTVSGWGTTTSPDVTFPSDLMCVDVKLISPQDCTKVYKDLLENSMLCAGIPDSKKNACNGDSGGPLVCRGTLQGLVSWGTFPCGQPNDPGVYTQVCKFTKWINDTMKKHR
Runt-CBFb FRET: inhibitors of human RUNX1 Runt domain binding to CBFb | Q01196+Q13951 | Cerulean-Runt/Venus-CBFb FRET ratio 530/480, 1 h | inhibition, % at 20 µM | 0.46% of 220,000 active;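 active = inhibition over about 50% at 20 µM in the single-dose screen, limit read from the data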;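 note: 0% = DMSO wells and 100% = excess unlabeled CBFb competitor control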
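Schedule: protein complex preformed 1 h, compound exposure 1 h, room temperature, dark; test system: Cerulean-labeled Runt domain protein; amount: 100 nM per protein; buffer or medium: Tris 50 mM pH 7.5, KCl, K2SO4, 0.01% BSA; read-out: loss of energy transfer signal; detection: FRET fluorescence; controls: 5 µM unlabeled CBFb as full-inhibition high control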
JMH597 growth: retest: blocks Vibrio harveyi JMH597 growth; shares compounds with AI-2 QS modul; OD600 absorbance, 9 h; lacks LuxN and CqsS sensors; growth inhibition, % at 7.5 µM; 1% of 750 active; AID 2726;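 active = every replicate shows growth inhibition above 50%; inconclusive = at least half, but not all, replicates pass that cutoff; inactive = fewer than half of replicates pass it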
BB721 const-QS lum: retest counter-screen: luminescence loss in constitutive-on quorum sensing strain BB721 | 95% of 750 active | inhibition, % at 7.5 µM | Vibrio harveyi BB721 luminescence, 9 h | shares compounds with AI-2 QS modul;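 active = inhibition above about 80% in every replicate, not just on average, limit read from the data; inconclusive = at least half of replicates past the limit, but not all; inactive = fewer than half of replicates past the limit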
BB721 growth: retest Vibrio harveyi BB721 growth inhibition; shares compounds with AI-2 QS modul; OD600 absorbance, 9 h; growth inhibition, % at 7.5 µM; 3% of 750 active; AID 2728;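 active = every replicate shows growth inhibition above 50%; inconclusive = at least half but not all replicates above 50% inhibition; inactive = under half of replicates above 50% inhibition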
AI-2 QS JMH597: Vibrio harveyi AI-2 signaling luminescence modulation – JMH597 strain, confirmation; shares compounds with AI-2 QS modul; inhibition, % at 7.5 µM; AID 2736; Vibrio harveyi JMH597 AI-2 quorum sensing luminescence, 9 h; luxN and CqsS knockout, AI-2 only; 97% of 750 active;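 active = every replicate shows more than 75% inhibition of signal versus neutral control wells; inconclusive = half to three quarters of replicates exceed 75% inhibition; inactive = fewer than half of replicates exceed 75% inhibition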
* marks the source's active call; other numbers are inactive results; ? = inconclusive; . = not tested or not shown. Shown are actives, neighbours in structure and some others; about 2.9% of the full set was active somewhere.

SMILES	Runt-SMMHC FRET	Wee1 degr inh	AI-2 QS modul	RanGTP-Imp inh	proKLK7 act	Runt-CBFb FRET	JMH597 growth	BB721 const-QS lum	BB721 growth	AI-2 QS JMH597
O=C(Nc1ccc(Oc2ccccc2)cc1)C1CC1	0.3	3.2	-87.2*	-1.3	0.4	-2.7	23.1	98.5*	58.7*	96.4*
O=C(CSc1nnc(SCc2cccc3ccccc23)s1)Nc1ccc(Oc2ccccc2)cc1	.	.	.	.	0.9	.	.	.	.	.
CN(C(=O)COC(=O)c1cc2ccccc2cc1O)c1c(N)n(Cc2ccccc2)c(=O)[nH]c1=O	.	.	.	2.6	5.5	.	.	.	.	.
COC(=O)[C@]12C[C@H](CC(=O)NCCCN3CCCC3=O)C(=O)N(Cc3ccc(Cl)cc3Cl)C1=C[C@H](C(C)C)O[C@@H]2C1CC1	.	.	.	.	0.9	.	.	.	.	.
COc1cccc(OC)c1C(=O)Nc1cccc(NC(=O)c2cccs2)c1	.	.	11.2	1.9	0.6	.	.	.	.	.
CCN(CC)S(=O)(=O)c1ccc(NC(=O)Cn2cnc3ccccc3c2=O)cc1	-3.0	-1.7	-94.2*	2.8	0.1	-1.5	23.1	98.8*	12.7	99.2*
Cc1cccc2sc(NC(=O)CN3C(=O)c4ccccc4C3=O)nc12	0.9	0.9	-84.5*	0.0	-0.3	2.6	3.6	94.1*	-18.6	96.5*
Cc1cccc(-c2noc(CNC(=O)c3ccco3)n2)c1	.	.	-94.1*	3.4	-0.3	.	7.9	98.6*	28.7	98.9*
Cc1c(N=Cc2ccco2)c(=O)n(-c2ccccc2)n1C	-5.0	-0.6	-5.2	1.3	0.0	-1.0	.	.	.	.
COc1ccc(C(=O)Nc2c(Cl)cc(Cl)cc2C(=O)NCc2ccco2)cc1	-4.2	5.0	26.3	1.7	-0.1	-1.2	.	.	.	.
CN1Cc2nnn(CC3CCCCC3)c2-c2ccccc2S1(=O)=O	.	.	.	.	0.5	.	.	.	.	.
CCOC(=O)C1=C(C(=O)OCC)C2N(Cc3ccc(C(F)(F)F)cc3)c3ccccc3[C@@]23C[C@@H](C(=O)OC)N(S(=O)(=O)c2cccs2)C3=N1 (some centres not stated)	.	.	.	.	1.2	.	.	.	.	.
Cc1cc2c(cc1S(=O)(=O)CCC(=O)N1CC(C)CC(C)C1)OCC(=O)N2 (configuration not stated)	.	.	-2.3	-3.7	-0.3	.	.	.	.	.
N#Cc1nc(-c2ccccc2F)oc1NCc1ccccc1	1.2	2.1	-90.1*	0.9	2.5	0.4	-20.4	95.8*	-2.4	97.2*
COc1ccc(C)cc1NCc1cc(=O)oc2cc(-c3ccccc3)c(O)cc12	-14.9	2.8	21.0	-1.7	0.8	-0.1	.	.	.	.
COC(=O)c1ccc(NC(=O)CCCN2C(=O)NC(C)(C)C2=O)cc1	.	.	.	.	0.3	.	.	.	.	.
Cn1cnc(S(=O)(=O)Nc2ccc(OC(F)(F)F)cc2)c1	0.6	0.6	?	-2.9	-0.2	1.9	1.4	-33.6	-27.1	88.3*
Cc1ccc(CNC(=O)CCc2ccccc2)cc1	4.9	-2.4	-81.0*	1.1	0.5	-0.6	17.5	92.5*	17.8	93.9*
COc1cccc(/C=C/C(=O)NCc2ccc3c(c2)OCO3)c1	.	.	-85.6*	5.4	0.1	.	0.6	94.8*	1.4	95.7*
Cc1ccc(S(=O)(=O)N(C)CCCC(=O)NC(C)(C)CO)cc1	1.2	0.3	31.5	2.6	-0.4	-0.5	.	.	.	.
Oc1oc(-c2ccccc2)nc1C=NCc1ccccc1	0.5	5.8	?	3.9	-0.6	0.6	13.8	92.9*	22.1	95.3*
O=C(/C=C/c1ccco1)OCC(=O)N1CCCCC1	.	.	.	.	0.3	.	.	.	.	.
O=C1NCCCC1C(=O)N/N=C/c1cccc(Cl)c1 (configuration not stated)	-7.3	-2.8	-79.4*	1.0	-0.1	1.2	-13.3	89.2*	1.5	92.8*
O=C(/C=C/c1ccccc1Cl)NCc1ccco1	-3.2	1.1	-83.1*	6.4	-0.5	-2.8	4.8	93.0*	18.3	93.7*
CCN(CC)CCn1c(NC(=O)c2ccc(C)cc2)nc2ccccc21	.	.	-3.3	-0.2	0.8	.	.	.	.	.
SMILES	Runt-SMMHC FRET	Wee1 degr inh	AI-2 QS modul	RanGTP-Imp inh	proKLK7 act	Runt-CBFb FRET	JMH597 growth	BB721 const-QS lum	BB721 growth	AI-2 QS JMH597
COc1ccc(OC)c(CCNC(=O)CN2C(=O)COc3ccc(S(=O)(=O)N4CCOCC4)cc32)c1	.	.	12.7	2.5	0.7	.	.	.	.	.
O=C1CN(C(=O)COC(=O)CCCOc2ccccc2)c2ccccc2N1	-5.3	3.1	-81.3*	-1.9	0.1	-1.7	-7.3	93.9*	-16.7	95.6*
COC(=O)c1ccc(/C=N/NC(=O)C2CC(=O)N(c3ccc(OC)cc3)C2)cc1 (configuration not stated)	.	.	13.9	-1.3	0.7	.	.	.	.	.
O=C(CSc1nnnn1C1CC2C=CC1C2)Nc1ccc(C(=O)O)cc1 (configuration not stated)	.	.	27.9	0.0	0.9	.	.	.	.	.
COC(=O)c1ccc(/C=N/NC(=O)c2ccccc2Cl)cc1	5.1	0.9	9.7	3.1	-0.7	0.0	.	.	.	.
O=C(Nc1ccc(Oc2ccc3ccccc3c2)cc1)c1ccco1	0.2	-1.3	-95.7*	1.3	0.0	1.5	30.9	99.2*	102.3*	99.1*
N#Cc1nc(-c2cccs2)oc1NCc1ccc2c(c1)OCO2	4.5	-0.6	-85.4*	3.0	-4.4	-0.9	32.5	93.7*	31.6	96.3*
O=C(Cn1nnc2ccccc21)Nc1ccc([N+](=O)[O-])cc1	4.1	-1.2	-92.3*	1.3	0.7	-0.5	-20.9	98.5*	-35.4	99.2*
c1ccc(CCNc2ccc3ncc(-c4cccc5ccccc45)n3n2)nc1	.	.	.	.	-12.9	.	.	.	.	.
c1cncc(-c2cn(C[C@H]3CC[C@H](Cn4cc(-c5cccnc5)nn4)O3)nn2)c1	.	.	.	.	-0.1	.	.	.	.	.
CCc1ccc(NC(=O)CCc2ccc(CC)o2)cc1	.	.	?	3.5	-0.4	.	20.4	72.9	-10.3	88.0*
CC1SC(C)C(=O)N(CC(=O)Nc2ccc([N+](=O)[O-])cc2)C1=O (configuration not stated)	2.5	0.8	-93.9*	-4.3	0.5	2.6	24.8	98.8*	19.0	99.2*
O=C(NCc1nc(-c2ccc(C(F)(F)F)cc2)no1)c1cccs1	-2.3	9.6*	-94.2*	0.6	0.7	-0.1	-19.2	96.4*	-12.6	97.4*
COC(=O)[C@]12CCCCC=C1N(Cc1ccc(Cl)cc1Cl)C(=O)[C@H](CC(=O)N1CCOCC1)C2	.	.	.	.	-0.2	.	.	.	.	.
Cc1ncoc1C(=O)Nc1ccc(Oc2ccccc2)cc1	-1.3	-4.5	-96.3*	-2.9	0.0	-1.9	15.1	98.8*	6.0	99.2*
Cc1ccc(-c2csc3nc4cc(C(=O)NC5CCC(O)CC5)ccc4c(=O)n23)cc1 (configuration not stated)	5.0	.	15.8	6.4	-11.2	2.2	.	.	.	.

Source: PubChem BioAssay
